Measured values: PMC9116722 (Cancer chemotherapy and pharmacology, 2022)

Assay: Adverse events
Assay type: in vivo, human
Settings: BRCAmut and BRCAwt combined
Summary of the method: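 Patients with germline BRCA-mutated cancers, or BRCA-wildtype TNBC or platinum-refractory ovarian cancer, took oral drug continuously twice daily in 28-day cycles. There were nine dose levels from 50 to 500 mg BID under 3+3 escalation, run separately per cohort after the first DLT. Toxicities were graded by CTCAE v4.0, with DLTs assessed during cycle 1.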

With C[C@]1(c2nc3c(C(N)=O)cccc3[nH]2)CCCN1 [veliparib] the “Abdominal pain, Any Grade” value was 6 (6) number of patients (%), the “Abdominal pain, Grade 1” value was 3 (3) number of patients (%) and the “Abdominal pain, Grade 2” value was 1 (1) number of patients (%). The “Abdominal pain, Grade 3” value was 2 (2) number of patients (%), the “Abdominal pain, Grade 4” value was 0 (0) number of patients (%) and the “Alkaline phosphatase increased, Any Grade” value was 6 (6) number of patients (%). For the same molecule, the “Alkaline phosphatase increased, Grade 1” value was 3 (3) number of patients (%), the “Alkaline phosphatase increased, Grade 2” value was 2 (2) number of patients (%) and the “Alkaline phosphatase increased, Grade 3” value was 1 (1) number of patients (%). For the same molecule, the “Alkaline phosphatase increased, Grade 4” value was 0 (0) number of patients (%), the “Anemia, Any Grade” value was 31 (32) number of patients (%) and the “Anemia, Grade 1” value was 19 (19) number of patients (%). For the same molecule, the “Anemia, Grade 2” value was 10 (10) number of patients (%), the “Anemia, Grade 3” value was 1 (1) number of patients (%) and the “Anemia, Grade 4” value was 1 (1) number of patients (%). For the same molecule, the “Anorexia, Any Grade” value was 20 (20) number of patients (%), the “Anorexia, Grade 1” value was 17 (17) number of patients (%) and the “Anorexia, Grade 2” value was 3 (3) number of patients (%). For the same molecule, the “Anorexia, Grade 3” value was 0 (0) number of patients (%), the “Anorexia, Grade 4” value was 0 (0) number of patients (%) and the “Any adverse event, Any Grade” value was 92 (94) number of patients (%). For the same molecule, the “Any adverse event, Grade 1” value was 86 (88) number of patients (%), the “Any adverse event, Grade 2” value was 54 (55) number of patients (%) and the “Any adverse event, Grade 4” value was 3 (3) number of patients (%). For the same molecule, the “Aspartate aminotransferase increased, Any Grade” value was 9 (9) number of patients (%), the “Aspartate aminotransferase increased, Grade 1” value was 8 (8) number of patients (%) and the “Aspartate aminotransferase increased, Grade 2” value was 0 (0) number of patients (%). For the same molecule, the “Aspartate aminotransferase increased, Grade 3” value was 1 (1) number of patients (%), the “Aspartate aminotransferase increased, Grade 4” value was 0 (0) number of patients (%) and the “Constipation, Any Grade” value was 9 (9) number of patients (%). The “Constipation, Grade 1” value was 8 (8) number of patients (%), the “Constipation, Grade 2” value was 1 (1) number of patients (%) and the “Constipation, Grade 3” value was 0 (0) number of patients (%). The “Constipation, Grade 4” value was 0 (0) number of patients (%), the “Diarrhea, Any Grade” value was 19 (19) number of patients (%) and the “Diarrhea, Grade 1” value was 16 (16) number of patients (%). For the same molecule, the “Diarrhea, Grade 2” value was 3 (3) number of patients (%), the “Diarrhea, Grade 3” value was 0 (0) number of patients (%) and the “Diarrhea, Grade 4” value was 0 (0) number of patients (%). For the same molecule, the “Dizziness, Any Grade” value was 9 (9) number of patients (%), the “Dizziness, Grade 1” value was 8 (8) number of patients (%) and the “Dizziness, Grade 2” value was 1 (1) number of patients (%). For the same molecule, the “Dizziness, Grade 3” value was 0 (0) number of patients (%), the “Dizziness, Grade 4” value was 0 (0) number of patients (%) and the “Dry mouth, Any Grade” value was 8 (8) number of patients (%). The “Dry mouth, Grade 1” value was 8 (8) number of patients (%), the “Dry mouth, Grade 2” value was 0 (0) number of patients (%) and the “Dry mouth, Grade 3” value was 0 (0) number of patients (%). For the same molecule, the “Dry mouth, Grade 4” value was 0 (0) number of patients (%), the “Dysgeusia, Any Grade” value was 16 (16) number of patients (%) and the “Dysgeusia, Grade 1” value was 16 (16) number of patients (%). For the same molecule, the “Dysgeusia, Grade 2” value was 0 (0) number of patients (%), the “Dysgeusia, Grade 3” value was 0 (0) number of patients (%) and the “Dysgeusia, Grade 4” value was 0 (0) number of patients (%). The “Dyspepsia, Any Grade” value was 6 (6) number of patients (%), the “Dyspepsia, Grade 1” value was 6 (6) number of patients (%) and the “Dyspepsia, Grade 2” value was 0 (0) number of patients (%). The “Dyspepsia, Grade 3” value was 0 (0) number of patients (%), the “Dyspepsia, Grade 4” value was 0 (0) number of patients (%) and the “Dyspnea, Any Grade” value was 5 (5) number of patients (%). The “Dyspnea, Grade 1” value was 2 (2) number of patients (%), the “Dyspnea, Grade 2” value was 1 (1) number of patients (%) and the “Dyspnea, Grade 3” value was 1 (1) number of patients (%). For the same molecule, the “Dyspnea, Grade 4” value was 1 (1) number of patients (%), the “Fatigue, Any Grade” value was 44 (45) number of patients (%) and the “Fatigue, Grade 1” value was 33 (34) number of patients (%). For the same molecule, the “Fatigue, Grade 2” value was 9 (9) number of patients (%), the “Fatigue, Grade 3” value was 2 (2) number of patients (%) and the “Fatigue, Grade 4” value was 0 (0) number of patients (%). The “Headache, Any Grade” value was 9 (9) number of patients (%), the “Headache, Grade 1” value was 7 (7) number of patients (%) and the “Headache, Grade 2” value was 1 (1) number of patients (%). The “Headache, Grade 3” value was 1 (1) number of patients (%), the “Headache, Grade 4” value was 0 (0) number of patients (%) and the “Hyperglycemia, Any Grade” value was 10 (10) number of patients (%). The “Hyperglycemia, Grade 1” value was 9 (9) number of patients (%), the “Hyperglycemia, Grade 2” value was 1 (1) number of patients (%) and the “Hyperglycemia, Grade 3” value was 0 (0) number of patients (%). The “Hyperglycemia, Grade 4” value was 0 (0) number of patients (%), the “Hyponatremia, Any Grade” value was 7 (7) number of patients (%) and the “Hyponatremia, Grade 1” value was 7 (7) number of patients (%). For the same molecule, the “Hyponatremia, Grade 2” value was 0 (0) number of patients (%), the “Hyponatremia, Grade 3” value was 0 (0) number of patients (%) and the “Hyponatremia, Grade 4” value was 0 (0) number of patients (%). The “Hypophosphatemia, Any Grade” value was 8 (8) number of patients (%) and the “Hypophosphatemia, Grade 1” value was 2 (2) number of patients (%).
